Data taken from ChEMBL document CHEMBL1121844, “Synthesis and preliminary antitumor evaluation of 5-iminodoxorubicin” (1981).
pEC50: −log10 of the molar value.

Legend:
Assay type in all cases: functional
L1210 [1] = assay: Dose required to inhibit the DNA synthesis in leukemia L1210 cells; conditions: Mus musculus, read-out: ED50 (the source's name)
L1210 [2] = assay: Dose required to inhibit the RNA synthesis in leukemia L1210 cells; conditions: Mus musculus, read-out: ED50 (the source's name)
Mus musculus [3] = assay: Compound was evaluated for antitumor activity in mice injected intraperitoneal with leukemia P-388 cells, treated on days 5, 9, and 13th day at 6.25 mg/kg
Method in brief: (§1)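 Mice received leukemia P-388 cells intraperitoneally on day 0. The specified dose was then given ip on days 5, 9 and 13. Read-out was % T/C, the survival time of treated mice relative to untreated controls. A T/C of 120% or more was defined as active.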

Mus musculus [4] = assay: Compound was evaluated for antitumor activity in mice injected intraperitoneal with leukemia P-388 cells, treated on days 5, 9, and 13 th day at 50 mg/kg; method in brief: as §1
Mus musculus [5] = assay: Compound was evaluated for antitumor activity in mice injected intraperitoneal with leukemia P-388 cells, treated on days 5, 9, and 13th day at 12.5 mg/kg; method in brief: as §1
Mus musculus [6] = assay: Compound was evaluated for antitumor activity in mice injected intraperitoneal with leukemia P-388 cells, treated on days 5, 9, and 13th day at 25 mg/kg; method in brief: as §1
Rattus norvegicus = species on record: Rattus norvegicus; assay: Compound was evaluated for augmentation of rat liver microsomal oxygen consumption relative to doxorubicin
Nucleic Acid = assay: Thermal denaturation for stabilization of helical DNA by the compound
Mus musculus [7] = assay: Compound was evaluated for antitumor activity in mice injected intraperitoneal with leukemia P-388 cells, treated on days 5, 9, and 13 th day at 1 mg/kg; method in brief: as §1
Mus musculus [8] = assay: Compound was evaluated for antitumor activity in mice injected intraperitoneal with leukemia P-388 cells, treated on days 5, 9, and 13 th day at 2 mg/kg; method in brief: as §1
Mus musculus [9] = assay: Compound was evaluated for antitumor activity in mice injected intraperitoneal with leukemia P-388 cells, treated on days 5, 9, and 13 th day at 4 mg/kg; method in brief: as §1
Mus musculus [10] = assay: Compound was evaluated for antitumor activity in mice injected intraperitoneal with leukemia P-388 cells, treated on days 5, 9, and 13 th day at 8 mg/kg; method in brief: as §1
Mus musculus [11] = assay: Compound was evaluated for antitumor activity in mice injected intraperitoneal with leukemia P-388 cells, treated on days 5, 9, and 13 th day at 16 mg/kg; method in brief: as §1
Mus musculus [12] = assay: Compound was evaluated for antitumor activity in mice injected intraperitoneal with leukemia P-388 cells, treated on days 5, 9, and 13th day at 4 mg/kg; method in brief: as §1
Mus musculus [13] = assay: Compound was evaluated for antitumor activity in mice injected intraperitoneal with leukemia P-388 cells, treated on days 5, 9, and 13th day at 8 mg/kg; method in brief: as §1
Mus musculus [14] = assay: Compound was evaluated for antitumor activity in mice injected intraperitoneal with leukemia P-388 cells, treated on days 5, 9, and 13th day at 2 mg/kg; method in brief: as §1
Mus musculus [15] = assay: Compound was evaluated for antitumor activity in mice injected intraperitoneal with leukemia P-388 cells, treated on days 5, 9, and 13th day at 5.4 mg/kg; method in brief: as §1
Mus musculus [16] = assay: Compound was evaluated for antitumor activity in mice injected intraperitoneal with leukemia P-388 cells, treated on days 5, 9, and 13th day at 5.76 mg/kg; method in brief: as §1
Mus musculus [17] = assay: Compound was evaluated for antitumor activity in mice injected intraperitoneal with leukemia P-388 cells, treated on days 5, 9, and 13th day at 6 mg/kg; method in brief: as §1
Mus musculus [18] = assay: Compound was evaluated for antitumor activity in mice injected intraperitoneal with leukemia P-388 cells, treated on days 5, 9, and 13th day at 9.6 mg/kg; method in brief: as §1
Mus musculus [19] = assay: Compound was evaluated for antitumor activity in mice injected intraperitoneal with leukemia P-388 cells, treated on days 5, 9, and 13th day at 9 mg/kg; method in brief: as §1
Mus musculus [20] = assay: Compound was evaluated for antitumor activity in mice injected intraperitoneal with leukemia P-388 cells, treated on days 5, 9, and 13 th day at 24 mg/kg; method in brief: as §1
Mus musculus [21] = assay: Compound was evaluated for antitumor activity in mice injected intraperitoneal with leukemia P-388 cells, treated on days 5, 9, and 13th day at 1.5 mg/kg; method in brief: as §1
Mus musculus [22] = assay: Compound was evaluated for antitumor activity in mice injected intraperitoneal with leukemia P-388 cells, treated on days 5, 9, and 13th day at 1.94 mg/kg; method in brief: as §1
Mus musculus [23] = assay: Compound was evaluated for antitumor activity in mice injected intraperitoneal with leukemia P-388 cells, treated on days 5, 9, and 13th day at 12 mg/kg; method in brief: as §1
Mus musculus [24] = assay: Compound was evaluated for antitumor activity in mice injected intraperitoneal with leukemia P-388 cells, treated on days 5, 9, and 13th day at 16 mg/kg; method in brief: as §1
Mus musculus [25] = assay: Compound was evaluated for antitumor activity in mice injected intraperitoneal with leukemia P-388 cells, treated on days 5, 9, and 13th day at 3.24 mg/kg; method in brief: as §1
Mus musculus [26] = assay: Compound was evaluated for antitumor activity in mice injected intraperitoneal with leukemia P-388 cells, treated on days 5, 9, and 13th day at 3.46 mg/kg; method in brief: as §1
Mus musculus [27] = assay: Compound was evaluated for antitumor activity in mice injected intraperitoneal with leukemia P-388 cells, treated on days 5, 9, and 13th day at 3 mg/kg; method in brief: as §1

For `COc1cccc2c1C(=N)c1c(O)c3c(c(O)c1C2=O)C[C@@](O)(C(=O)CO)C[C@@H]3OC1CC(N)C(O)C(C)O1.Cl` (stereo partly specified), the pEC50 (L1210 [1]) was 5.70, the pEC50 (L1210 [2]) was 5.68 and the T/C (Mus musculus [3]) was 122%. It also gave a T/C (Mus musculus [4]) of 173%, a T/C (Mus musculus [5]) of 132% and a T/C (Mus musculus [6]) of 155%. The Augmentation (Rattus norvegicus) was 7.5% and the ΔTm (Nucleic Acid) was 6.9 °C.

Compound `COc1cccc2c1C(=O)c1c(O)c3c(c(O)c1C2=O)C[C@@](O)(C(=O)CO)C[C@@H]3O[C@H]1C[C@H](N)[C@H](O)[C@H](C)O1.Cl` [DOXORUBICIN HYDROCHLORIDE] has a pEC50 (L1210 [1]) of 5.82, a pEC50 (L1210 [2]) of 6.15 and a T/C (Mus musculus [7]) of 123%. It also gave a T/C (Mus musculus [8]) of 130%, a T/C (Mus musculus [9]) of 144% and a T/C (Mus musculus [10]) of 162%. The T/C (Mus musculus [11]) was 125%, the Augmentation (Rattus norvegicus) was 100% and the ΔTm (Nucleic Acid) was 13.4 °C.

`COc1cccc2c1C(=O)c1c(O)c3c(c(O)c1C2=O)C[C@@](O)(C(C)=O)C[C@@H]3O[C@H]1C[C@H](N)[C@H](O)[C@H](C)O1.Cl` [DAUNORUBICIN HYDROCHLORIDE] gave a pEC50 (L1210 [1]) of 6.00, a pEC50 (L1210 [2]) of 6.52 and a T/C (Mus musculus [12]) of 126%. It also gave a T/C (Mus musculus [13]) of 129%, a T/C (Mus musculus [14]) of 123% and a T/C (Mus musculus [11]) of 123%. The Augmentation (Rattus norvegicus) was 109%.

In the case of `COc1cccc2c1C(=N)c1c(O)c3c(c(O)c1C2=O)C[C@@](O)(C(C)=O)C[C@@H]3OC1CC(N)C(O)C(C)O1.Cl` (stereo partly specified), the pEC50 (L1210 [1]) was 5.80, the pEC50 (L1210 [2]) was 5.89 and the T/C (Mus musculus [15]) was 161%. The T/C (Mus musculus [16]) was 186%, the T/C (Mus musculus [17]) was 124% and the T/C (Mus musculus [18]) was 180%. It also gave a T/C (Mus musculus [19]) of 157%, a T/C (Mus musculus [20]) of 126% and a T/C (Mus musculus [21]) of 126%. It also gave a T/C (Mus musculus [22]) of 137%, a T/C (Mus musculus [23]) of 116% and a T/C (Mus musculus [24]) of 140%. For the same compound, the T/C (Mus musculus [25]) was 150%, the T/C (Mus musculus [26]) was 177% and the T/C (Mus musculus [27]) was 130%. For the same compound, the Augmentation (Rattus norvegicus) was 8.2% and the ΔTm (Nucleic Acid) was 6.2 °C.
